In ChEMBL document CHEMBL4715734, “Discovery of the Potent and Selective M1 PAM-Agonist N-[(3R,4S)-3-Hydroxytetrahydro-2H-pyran-4-yl]-5-methyl-4-[4-(1,3-thiazol-4-yl)benzyl]pyridine-2-carboxamide (PF-06767832): Evaluation of Efficacy and Cholinergic Side Effects” (J Med Chem, 2016):
The source made the active and inactive calls. The calls are words filed in the database; no cut-off is given here.

Tests used:
[1] = In vivo positive allosteric modulation of muscarinic M1 receptor in CD1 mouse assessed as increase in ACh-induced IP-1 levels in […] tissue at 10 mg/kg, sc measured after 2 hrs by HTRF assay relative to baseline; type: functional
In short: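 Given sc as a solution in 5/15/80 DMSO/Solutol/water. Striatal IP1 was read 2 h after dosing and expressed as fold increase over baseline. Compound levels were measured in striatal tissue at 2 h (N=5/dose). Each animal's fold increase was plotted against its unbound brain concentration.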

[2] = Toxicity in male Beagle dog assessed as change in CV end points at 0.3 mg/kg, po by telemetry; type: organism-based, Canis lupus familiaris; details: in vivo
In short: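 Crossover telemetry study in dogs at three oral doses (0.3, 1 and 3 mg/kg), N=4. Endpoints were blood pressure, maximum systolic left ventricular pressure, LV +dP/dt max, activity, heart rate, and RR, QT and QTc intervals, followed up to 9 h post dose.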

[3] = Toxicity in dog assessed as ataxia at 45 mg/kg, po using spray-dried dispersion formulation measured after 45 mins; type: organism-based, Canis lupus familiaris; details: in vivo, 0.75 h
In short: (§1)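 Dogs received single escalating oral doses as a spray-dried dispersion (10% drug loading with HPMCAS-M). The dispersion was suspended in 0.5 wt% methylcellulose/0.5 wt% HPMCAS in 20 mM tris buffer, pH 7.4. One dog per sex per dose was used, and clinical signs were recorded.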

[4] = Toxicity in dog assessed as emesis at 45 mg/kg, po using spray-dried dispersion formulation measured after 45 mins; type: organism-based, Canis lupus familiaris; details: in vivo, 0.75 h; in short: as §1
[5] = fCmax in dog at 5 mg/kg, po using spray-dried dispersion formulation; type: ADME, organism-based, Canis lupus familiaris; details: in vivo
[6] = Toxicity in male rat assessed as increase in body weight at 10 mg/kg, po administered for 14 days; type: organism-based; details: in vivo, 336 h, time 14 day
In short: (§2)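 Two-week repeat-dose toxicity study in rats. Oral dosing in 0.5% methylcellulose at 3, 10, 30 (males)/15 (females) mg/kg, N=4/sex/dose. Food intake, body weight gain and histopathology were assessed.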

[7] = Toxicity in female rat assessed as increase in food intake at 15 mg/kg, po administered for 14 days; type: organism-based; details: in vivo, 336 h, time 14 day; in short: as §2
[8] = fCmax in rat at 3 mg/kg, po administered for 14 days; type: ADME, organism-based; details: in vivo, 336 h, time 14 day
In short: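 2-week repeat oral dosing in rats, 0.5% methylcellulose formulation; N=4/sex/dose; doses 3, 10, 30 (males)/15 (females) mg/kg; unbound exposures reported per dose and sex.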

[9] = Unbound brain concentration in amphetamine-induced C57BL/6J mouse model of hyperlocomotion at 3.2 mg/kg, sc measured after 1 hr; type: ADME, organism-based; details: in vivo
In short: (§3)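 Satellite PK animals from the mouse aLMA study, N=2/dose. Dosed subcutaneously with a solution in 5/15/80 DMSO/Solutol/water. Plasma and brain were sampled at T = 1 h.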

[10] = Unbound brain concentration in amphetamine-induced C57BL/6J mouse model of hyperlocomotion at 1 mg/kg, sc measured after 1 hr; type: ADME, organism-based; details: in vivo; in short: as §3
[11] = Unbound brain concentration in amphetamine-induced C57BL/6J mouse model of hyperlocomotion at 0.32 mg/kg, sc measured after 1 hr; type: ADME, organism-based; details: in vivo; in short: as §3
[12] = biological target: cGMP-dependent 3',5'-cyclic phosphodiesterase (Homo sapiens, UniProt O00408); assay: Inhibition of PDE2A (unknown origin)
cGMP-dependent 3',5'-cyclic phosphodiesterase, sequence (O00408 whole entry): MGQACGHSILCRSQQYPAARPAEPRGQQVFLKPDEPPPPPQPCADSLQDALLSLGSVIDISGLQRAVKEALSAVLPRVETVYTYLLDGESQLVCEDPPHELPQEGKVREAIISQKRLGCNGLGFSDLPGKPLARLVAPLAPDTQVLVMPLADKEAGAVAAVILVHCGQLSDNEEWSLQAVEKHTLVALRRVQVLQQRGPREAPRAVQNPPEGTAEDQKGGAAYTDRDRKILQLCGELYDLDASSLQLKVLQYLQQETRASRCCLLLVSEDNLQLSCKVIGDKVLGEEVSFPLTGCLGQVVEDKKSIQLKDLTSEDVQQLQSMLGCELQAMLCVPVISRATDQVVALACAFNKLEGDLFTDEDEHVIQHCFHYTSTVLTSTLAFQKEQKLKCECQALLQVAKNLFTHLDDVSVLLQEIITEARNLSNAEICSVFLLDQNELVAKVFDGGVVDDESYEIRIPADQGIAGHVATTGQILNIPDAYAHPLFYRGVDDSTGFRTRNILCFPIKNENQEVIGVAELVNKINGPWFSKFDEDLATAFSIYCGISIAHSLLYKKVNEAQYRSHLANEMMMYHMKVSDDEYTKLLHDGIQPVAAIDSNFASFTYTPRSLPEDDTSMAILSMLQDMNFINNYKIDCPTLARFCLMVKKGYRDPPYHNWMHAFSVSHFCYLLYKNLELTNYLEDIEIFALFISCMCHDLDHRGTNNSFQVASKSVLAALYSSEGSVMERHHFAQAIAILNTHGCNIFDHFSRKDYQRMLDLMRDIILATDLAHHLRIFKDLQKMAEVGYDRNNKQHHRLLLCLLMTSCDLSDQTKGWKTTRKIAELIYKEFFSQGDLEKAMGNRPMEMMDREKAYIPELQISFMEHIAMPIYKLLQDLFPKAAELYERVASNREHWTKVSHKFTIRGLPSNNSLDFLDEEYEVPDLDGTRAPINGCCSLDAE

[13] = biological target: Muscarinic acetylcholine receptor M3 (Homo sapiens, UniProt P20309); assay: Agonist activity at human recombinant muscarinic M3 receptor stably expressed in CHO cells assessed as increase in intracellular calcium level up to 10 uM incubated for 10 mins by Fluo-8AM dye based FLIPR TETRA method; type: cell-based
Muscarinic acetylcholine receptor M3, sequence (P20309 whole entry): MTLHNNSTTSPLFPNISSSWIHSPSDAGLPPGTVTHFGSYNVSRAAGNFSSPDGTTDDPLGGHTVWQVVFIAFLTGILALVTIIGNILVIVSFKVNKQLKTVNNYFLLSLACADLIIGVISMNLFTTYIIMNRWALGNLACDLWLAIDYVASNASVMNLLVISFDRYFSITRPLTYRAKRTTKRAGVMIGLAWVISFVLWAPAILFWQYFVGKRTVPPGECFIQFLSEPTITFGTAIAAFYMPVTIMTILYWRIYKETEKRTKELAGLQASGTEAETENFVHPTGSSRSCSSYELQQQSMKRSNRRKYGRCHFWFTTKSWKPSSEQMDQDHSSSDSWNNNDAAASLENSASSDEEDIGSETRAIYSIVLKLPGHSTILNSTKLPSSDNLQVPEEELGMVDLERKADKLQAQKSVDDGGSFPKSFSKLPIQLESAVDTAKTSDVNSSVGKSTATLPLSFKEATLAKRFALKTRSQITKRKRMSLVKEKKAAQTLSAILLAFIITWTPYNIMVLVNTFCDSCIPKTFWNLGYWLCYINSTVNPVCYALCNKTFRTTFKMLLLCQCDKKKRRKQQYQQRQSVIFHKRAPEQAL

[14] = Ratio of fAUC in dog brain to plasma; type: ADME, cell-free, Canis lupus familiaris; details: brain and plasma, read-out: Ratio AUC
[15] = Fraction unbound in Beagle dog plasma; type: ADME, Canis lupus familiaris
[16] = Half-life in rat at 0.5 mg/kg, po or 1 mg/kg, iv; type: ADME, organism-based; details: in vivo
[17] = Ratio of fAUC in C57BL/6 mouse brain to plasma; type: ADME, cell-free; details: brain and plasma, read-out: Ratio AUC
[18] = Toxicity in rat at 3 mg/kg, po administered for 14 days; type: organism-based; details: in vivo, 336 h, time 14 day; in short: as §2
[19] = Toxicity in rat assessed as histopathological changes at 3 to 30 mg/kg, po administered for 14 days; type: organism-based; details: in vivo, 336 h, dose 3-30 mg/kg, time 14 day; in short: as §2
[20] = Partial agonist activity at muscarinic M2/M3 receptor in Hartley guinea pig ileum assessed as stimulation of contraction in presence of mAChR antagonist atropine; type: tissue-based, Cavia porcellus
In short: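 Agonist mode used a guinea pig ileum tissue bath with the compound applied alone. Concentration–response curves were run with or without the non-selective muscarinic antagonist atropine. Contraction was expressed relative to the maximal carbachol response.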

[21] = Toxicity in dog assessed as convulsion at 45 mg/kg, po using spray-dried dispersion formulation measured after 45 mins; type: organism-based, Canis lupus familiaris; details: in vivo, 0.75 h; in short: as §1
[22] = Toxicity in male rat assessed as increase in body weight at 30 mg/kg, po administered for 14 days; details: in vivo, 336 h
[23] = tested on: Rattus norvegicus; assay: Reversal of scopolamine-induced memory impairment in Wistar rat model at 0.32 mg/kg, po administered 15 min before training followed by 30 mins later administration with scopolamine measured after 24 hrs by Morris water maze test
[24] = biological target: T1, Muscarinic acetylcholine receptor M5 (Homo sapiens, UniProt P08912); assay: Positive allosteric modulation of human recombinant muscarinic M5 receptor stably expressed in CHO cells assessed as increase in Ach-induced accumulation of intracellular calcium level upto 10 uM incubated for 10 mins followed by addition of Ach at EC20 concentration by Fluo-8AM dye based FLIPR TETRA method
T1 sequence (P08912 whole entry): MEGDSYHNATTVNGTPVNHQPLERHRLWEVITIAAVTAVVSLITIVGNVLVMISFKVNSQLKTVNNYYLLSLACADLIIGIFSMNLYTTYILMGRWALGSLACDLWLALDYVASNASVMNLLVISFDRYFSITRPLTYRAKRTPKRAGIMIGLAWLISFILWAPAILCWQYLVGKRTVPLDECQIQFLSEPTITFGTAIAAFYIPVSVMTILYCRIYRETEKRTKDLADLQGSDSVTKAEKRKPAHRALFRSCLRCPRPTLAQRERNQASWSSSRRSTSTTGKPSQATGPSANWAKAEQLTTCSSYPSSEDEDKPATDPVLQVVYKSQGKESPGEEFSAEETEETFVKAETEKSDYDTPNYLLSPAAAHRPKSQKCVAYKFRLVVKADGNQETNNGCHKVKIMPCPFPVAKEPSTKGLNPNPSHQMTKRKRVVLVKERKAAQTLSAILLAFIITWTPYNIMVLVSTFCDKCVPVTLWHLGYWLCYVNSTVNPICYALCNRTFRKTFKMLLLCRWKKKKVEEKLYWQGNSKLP

Cc1cnc(C(=O)N[C@H]2CCOC[C@@H]2O)cc1Cc1ccc(-c2cscn2)cc1
fold change (FC) [1]: 42
Activity [2]: Non-Toxic
Activity [3]: Toxic
Activity [4]: Toxic
fCmax [5]: 659 nM
Activity [6]: Non-Toxic
Activity [7]: Non-Toxic
fCmax [8]: 195 nM
Drug uptake(free) [9]: 85.2 nM
Drug uptake(free) [10]: 18.5 nM
Drug uptake(free) [11]: 6.38 nM
IC50 [12]: 3.09 µM
Activity [13]: Not Active
Kp uu [14]: 0.3
Fu [15]: 8.1%
half-life [16]: 5.58 h
Kp uu [17]: 0.34
Activity [18]: Non-Toxic
Activity [19]: Non-Toxic
Activity [20]: Not Active
Activity [21]: Toxic
Activity [22]: Non-Toxic
Activity [23]: Active
Activity [24]: Not Active
